# Hck-Nef inh – inhibitors of human Hck kinase activated by Nef | 220,000 tested, 0.68% active | inhibition, % at 20 µM | P08631 | Recombinant Hck-YEEI plus Nef, Z-Lyte FRET kinase assay | AID 463187;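 active = Hck-Nef kinase inhibition above about 50%, limit read from the data; inactive = inhibition below that limit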;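 also: 0% = DMSO with Hck plus Nef and 100% = Hck alone without Nef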
# Runt-CBFb FRET – Runt domain-CBFb interaction inhibition. Q01196+Q13951. Cerulean-Runt/Venus-CBFb FRET ratio 530/480, 1 h. inhibition, % at 20 µM. 220,000 tested, 0.46% active. AID 1496;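 active = inhibition over about 50% at 20 µM in the single-dose screen, limit read from the data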;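 also: 0% = DMSO wells and 100% = excess unlabeled CBFb competitor control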
# Target sequence (Q01196 whole entry, looked up, the tested form may be a part): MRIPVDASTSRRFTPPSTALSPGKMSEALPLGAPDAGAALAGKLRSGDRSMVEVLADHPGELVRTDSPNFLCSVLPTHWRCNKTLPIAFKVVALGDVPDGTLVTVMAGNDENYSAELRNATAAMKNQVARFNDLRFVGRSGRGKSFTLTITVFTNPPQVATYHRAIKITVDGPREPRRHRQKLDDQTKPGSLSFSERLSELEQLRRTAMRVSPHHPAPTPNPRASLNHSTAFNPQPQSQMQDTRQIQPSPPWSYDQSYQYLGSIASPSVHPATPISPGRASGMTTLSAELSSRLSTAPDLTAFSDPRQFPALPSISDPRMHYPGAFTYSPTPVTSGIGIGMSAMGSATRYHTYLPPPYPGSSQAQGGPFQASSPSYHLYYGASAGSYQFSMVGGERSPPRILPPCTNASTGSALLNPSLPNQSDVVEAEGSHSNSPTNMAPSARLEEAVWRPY
# Target sequence (Q13951 whole entry, looked up, the tested form may be a part): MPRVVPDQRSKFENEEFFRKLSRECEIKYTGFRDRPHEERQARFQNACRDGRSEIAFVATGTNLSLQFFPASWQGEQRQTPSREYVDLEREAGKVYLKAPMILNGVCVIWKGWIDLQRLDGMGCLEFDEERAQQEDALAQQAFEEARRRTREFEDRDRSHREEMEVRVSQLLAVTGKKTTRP
#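 Schedule: protein complex preformed 1 h, compound exposure 1 h, room temperature, dark; test system: Cerulean-labeled Runt domain protein; amount: 100 nM per protein; buffer or medium: Tris 50 mM pH 7.5, KCl, K2SO4, 0.01% BSA; read-out: loss of energy transfer signal; detection: FRET fluorescence; controls: 5 µM unlabeled CBFb as full-inhibition high control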
# RBBP9 inh – inhibitors of human serine hydrolase RBBP9. 220,000 tested, 0.2% active. recombinant RBBP9, FP-Rh probe fluorescence polarization. inhibition, % at 7.94 µM;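 active = inhibition above the campaign mean of all tested compounds plus 3 SD, cut at about 14% in these data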;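 also: plate controls were DMSO wells with RBBP9 for no effect and wells lacking RBBP9 protein for full effect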
#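 Controls: DMSO-treated enzyme wells and wells lacking RBBP9 | Material: RBBP9 protein | Technique: Fluorescence polarization | Replication: Single well per compound, no replicates | Buffer or medium: Tris-NaCl-Pluronic buffer, pH 8.0 | Timing: 30 min compound preincubation, 45 min probe labeling, 25 °C | Read-out basis: Percent inhibition from mP, scaled between DMSO and no-protein wells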
# Runt-SMMHC FRET – blocks binding of human RUNX1 Runt domain to CBFb-SMMHC. Q01196+Q13951. Cerulean-Runt/Venus-CBFb-SMMHC FRET ratio 530/480, 1 h. inhibition, % at 20 µM. 220,000 tested, 0.74% active. AID 1434;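 active = mean inhibition across duplicate retests at 20 µM reaching about 50%, limit read from the data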;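 also: 0% = DMSO wells and 100% = wells with excess untagged CBFb-SMMHC; inhibitors lower the FRET ratio by blocking Runt binding to CBFb-SMMHC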
# M18AAP inhibitor – PfM18AAP enzyme inhibition; recombinant PfM18AAP, H-Glu-NHMec fluorogenic cleavage; inhibition, % at 7.35 µM; 290,000 tested, 1.2% active; AID 1822;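 active = inhibition above the campaign mean inhibition over all tested compounds plus 3 SD, cut at about 28% in these data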;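 also: 0% = plate median of test compound wells and 100% = 2 mM ZnCl2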
# RanGTP-Impb inh – disruptors of Ran-importin-beta complex formation – biochemical, FRET, CFP-Ran, YFP-importin-beta, homogeneous, primary screen; cell-free CFP-Ran/YFP-importin-beta FRET ratio; inhibition, % (concentration not given with the values); 300,000 tested, 1.1% active;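 active = more than half of the replicate wells show a fall in the fluorescence ratio signal beyond about 16%, limit read from the data, passing the limit was not always enough; inconclusive = exactly half of the replicate wells pass the set limit; inactive = fewer than half of replicates pass the limit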;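 also: 0% = DMSO wells and 100% = Ran loaded with GDP instead of GTP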
# An asterisk follows results filed as active; ? = inconclusive; . = no result shown. Compounds with a hit are over-represented: about 2.9% of the library has one in this group of screens.
SMILES,Hck-Nef inh,Runt-CBFb FRET,RBBP9 inh,Runt-SMMHC FRET,M18AAP inhibitor,RanGTP-Impb inh
O=C1NCCCc2c1oc1cc(Br)c(O)c(Br)c21,-5,11,-10,16,7,-5
CCNc1ccc(C(=O)OCC(=O)NC(=O)NCC(C)C)cc1[N+](=O)[O-],-2,-1,-5,-4,7,5
CCNC(=O)/C(C#N)=C/c1c(N2CCN(Cc3ccc4c(c3)OCO4)CC2)nc2c(C)cccn2c1=O,4,50*,-8,63*,-1,9
COc1cc2ccc(=O)oc2c(O[C@@H]2O[C@H](CO)[C@@H](O)[C@H](O)[C@H]2O)c1O,.,.,.,.,3,119*
CC(C)CNC(=O)Nc1ccccc1F,1,1,-1,2,-2,-4
Cc1c(O)ccc(/C=N/Nc2nc(-c3cccnc3)nc3ccccc23)c1O,1,-4,5,-10,29*,-1
Cc1ccc2c(n1)sc1c(-c3ccc(Br)cc3)c(C#N)c(N)nc12,22,32,-9,92,0,79*
O=C(NNC(=O)c1ccc(-n2cncn2)c([N+](=O)[O-])c1)c1ccc(Cl)cc1,.,.,.,.,.,5
Cc1ccc(S(=O)(=O)c2nc(-c3ccco3)oc2SC(C)C)cc1,.,.,.,.,2,-1
N#CC(C#N)=Cc1c[nH]c(=O)c(C#N)c1Nc1ccccc1,.,.,.,.,.,67*
COC(=O)c1ccc2c(c1)C(=O)/C(=C/c1ccc(O)cc1)O2,11,-226,-15,-106,-2,19*
CCc1ccc(NC(=O)CSc2nc(=O)n3cc(C)ccc3n2)cc1,.,.,.,.,.,0
COc1ccc(C2C(C#N)=C(N)SC(N)=C2C#N)cc1OC,6,13,2,12,2,48*
CCc1cccc(CC)c1NC(=O)C1CCN(C(=O)c2ccco2)CC1,.,.,.,.,3,-1
Nc1nc(SCC(=O)Nc2ncc(C(F)(F)F)cc2Cl)n[nH]1,0,0,-2,-3,28*,-4
Cc1nc2sc(C(=O)c3ccccc3)c(N)c2c(C)c1C,6,54*,-1,3,-5,0
COc1ccc(CCNc2ccc(C(CC(N)=O)NC(=O)c3cc(C)cc(C)c3)cc2[N+](=O)[O-])cc1 (stereo unspecified),.,.,.,.,4,-2
COc1ccc(C2C(C#N)=C(N)Oc3cc(O)ccc32)cc1C (stereo unspecified),.,.,.,.,18,67*
c1coc(-c2nc3nc4ccccc4nc3n2CC2CCCO2)c1 (stereo unspecified),159*,12,-2,26,-1,11
O=C(Nc1ccccc1)c1ccc2ccccc2n1,23,-3,-13,0,1,-1
COc1ccc(C(C(=O)NC2CCCC2)N(CCO)C(=O)Cn2nnc(-c3ccc(C)o3)n2)cc1OC (stereo unspecified),.,.,.,.,-6,-12
CCOC(=O)C1CCCN(C2=NC(=O)/C(=C/c3ccc(N(C)C)cc3)S2)C1 (stereo unspecified),.,.,.,.,-2,-1
COC(=O)C(C)Sc1ncnc2c1nnn2-c1ccc(F)cc1 (stereo unspecified),1,1,-9,3,-4,3
CCn1c(=S)sc2c(=O)n(CC(=O)Nc3cccc(Cl)c3)c(C)nc21,.,.,.,.,-3,3
COC(Cn1c(-c2cccc(S(=O)(=O)N(C)C)c2)n[nH]c1=S)OC,5,6,3,2,31*,-4
SMILES,Hck-Nef inh,Runt-CBFb FRET,RBBP9 inh,Runt-SMMHC FRET,M18AAP inhibitor,RanGTP-Impb inh
Cn1cnnc1SCC(=O)Nc1sc2c(c1C(N)=O)CCC2,8,-2,4,-11,4,?
CCN(CC(=O)Nc1c(F)cccc1F)C(=O)CNC(=O)C1CCCCC1,.,.,.,.,.,5
COc1ccc(O)c(/C=N/n2c(-c3ccco3)csc2=Nc2cccnc2)c1,-1,-1,-5,-19,-1,3
COc1ccc(C(=O)Nc2nnc(CC(=O)N/N=C/c3ccc(O)cc3O)s2)cc1,.,.,.,.,6,108*
COC(=O)c1c(NC(=O)Cc2ccccc2)sc2c1CC(C)(C)NC2(C)C,.,.,.,.,29*,8
CCCn1nc(NC(C)=O)c2cc3cccc(C)c3nc21,.,.,.,.,-2,69*
COc1ccc(C[C@H]2COC(=O)[C@@H]2Cc2ccc(OC3OC(CO)C(O)C(O)C3O)c(OC)c2)cc1OC (stereo partly specified),-1,-2,-6,0,0,1
CCCCCn1c(=NC(=O)c2cccnc2)c(C#N)cc2c(=O)n3cccc(C)c3nc21,.,.,.,.,.,144*
O=c1c2ccccc2c2ccccc2c(=O)n1Cc1ccco1,-14,0,-10,-1,1,-1
CN1CCc2c(sc(NC(=O)Cc3ccccc3)c2C#N)C1,.,.,.,.,6,164*
Cc1ccc2c(c1)N(CC(=O)NCC1CCCO1)C(=O)C(C(C)C)O2 (stereo unspecified),.,.,.,.,2,2
O=C(O)c1ccccc1C(=O)NNc1cccc(Cl)n1,7,1,-3,4,45*,0
CS/C(N)=N/N=C/c1c(O)ccc2ccccc12,20,-2,-6,-6,15,-2
CCOC(=O)c1cnc2c(cnn2C)c1NCCCn1ccnc1,10,0,1,1,-5,-1
Cc1ccc(F)c(CNC(=O)C2CCC(=O)N(CCCN3CCCC3=O)C2)c1F (stereo unspecified),.,.,.,.,2,4
COCCCNC(=O)CSc1nc2cc(C(=O)NCCOC)ccc2c(=O)n1Cc1ccc2c(c1)OCO2,.,.,.,.,5,?
CC(C)CCN1C(=O)c2ccc(C(=O)NCc3ccccn3)cc2C1=O,.,.,.,.,.,-3
CCOc1cc(/C=C2\CCCc3c2nc2ccccc2c3C(=O)O)ccc1OC,.,.,.,.,20,47*
CCOc1ccc2nc(NC(=O)c3cccc(-c4cc5ccccc5oc4=O)c3)sc2c1,43,-1,-15,-5,4,2
O=C(Nc1sc2c(c1C(=O)NC1CCCCC1)CCC2)c1ccco1,18,4,-8,12,-6,56*
Cc1cc(C)c2c(N)c(C(=O)c3cccc(Cl)c3)sc2n1,4,87*,-4,60*,4,2
Cc1cc2c(c(=O)n1C)C(Cc1ccccc1)C(C#N)=C(N)O2 (stereo unspecified),2,123*,-6,146*,13,63*
CCc1ccc[n+](-c2nc3ccccc3nc2C(=C=[N-])C#N)c1,30,-17,-6,5,7,31*
COc1ccc(N=c2oc3cc(O)ccc3cc2C(=O)NCC2CCCO2)cc1 (stereo unspecified),45,82*,-11,64*,-7,173*
CCOC(=O)c1c(-c2ccc(C)s2)csc1N,2,10,-1,-2,23,24*
CN(C)CCCCOc1ccccc1-c1ccccc1,1,-2,0,-4,29*,3

# Bioassay records deposited in PubChem by several laboratories.
